# Results: ChEMBL document CHEMBL1142937, “Synthesis, affinity profile, and functional activity of muscarinic antagonists with a 1-methyl-2-(2,2-alkylaryl-1,3-oxathiolan-5-yl)pyrrolidine structure” (J Med Chem, 2007)
# Experiments:
# [1] = target: T1, Muscarinic acetylcholine receptor M4 (Homo sapiens, UniProt P08173); test: Binding affinity to human cloned muscarinic receptor M4 expressed in CHO cells; type: cell-based
# T1 sequence (P08173 whole entry): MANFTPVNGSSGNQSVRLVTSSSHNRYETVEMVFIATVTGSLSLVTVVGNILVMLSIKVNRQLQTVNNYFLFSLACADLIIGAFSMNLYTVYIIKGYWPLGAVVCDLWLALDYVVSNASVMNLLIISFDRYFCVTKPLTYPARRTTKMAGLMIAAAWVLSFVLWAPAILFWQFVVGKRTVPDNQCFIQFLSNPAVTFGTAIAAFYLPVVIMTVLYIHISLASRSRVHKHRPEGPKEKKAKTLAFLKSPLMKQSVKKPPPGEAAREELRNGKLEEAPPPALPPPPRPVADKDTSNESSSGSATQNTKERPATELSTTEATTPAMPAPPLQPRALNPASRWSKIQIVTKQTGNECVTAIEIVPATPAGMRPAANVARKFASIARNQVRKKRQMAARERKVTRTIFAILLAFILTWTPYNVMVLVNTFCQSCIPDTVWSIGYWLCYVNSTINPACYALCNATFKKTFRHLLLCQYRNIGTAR
# [2] = target: T2, Muscarinic acetylcholine receptor M2 (Homo sapiens, UniProt P08172); test: Binding affinity to human cloned muscarinic receptor M2 expressed in CHO cells; type: cell-based
# T2 sequence (P08172 whole entry): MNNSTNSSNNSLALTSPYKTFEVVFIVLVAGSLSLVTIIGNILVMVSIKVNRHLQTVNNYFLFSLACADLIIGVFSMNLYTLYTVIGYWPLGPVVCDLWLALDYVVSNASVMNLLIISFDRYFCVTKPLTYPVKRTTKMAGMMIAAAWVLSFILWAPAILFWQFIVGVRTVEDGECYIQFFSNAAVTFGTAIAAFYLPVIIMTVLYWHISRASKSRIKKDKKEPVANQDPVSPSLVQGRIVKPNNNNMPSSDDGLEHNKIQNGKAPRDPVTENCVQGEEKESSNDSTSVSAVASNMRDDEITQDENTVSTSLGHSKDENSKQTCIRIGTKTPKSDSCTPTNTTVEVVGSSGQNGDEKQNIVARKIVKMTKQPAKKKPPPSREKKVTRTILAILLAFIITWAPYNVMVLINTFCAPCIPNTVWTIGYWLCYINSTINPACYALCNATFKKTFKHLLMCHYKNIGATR
# Summary of the method: (§1)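 Equilibrium radioligand binding on CHO cells expressing the cloned human muscarinic subtype. Affinity is reported as pKi.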
# [3] = target: Muscarinic acetylcholine receptor M3 (Cavia porcellus) (UniProt Q8VH26); test: (§2) Antagonist activity at muscarinic receptor M3 assessed as contraction of guinea pig ileum; type: functional, tissue-based; conditions: filed as antagonist
# Muscarinic acetylcholine receptor M3 (Cavia porcellus), sequence (Q8VH26 1-587): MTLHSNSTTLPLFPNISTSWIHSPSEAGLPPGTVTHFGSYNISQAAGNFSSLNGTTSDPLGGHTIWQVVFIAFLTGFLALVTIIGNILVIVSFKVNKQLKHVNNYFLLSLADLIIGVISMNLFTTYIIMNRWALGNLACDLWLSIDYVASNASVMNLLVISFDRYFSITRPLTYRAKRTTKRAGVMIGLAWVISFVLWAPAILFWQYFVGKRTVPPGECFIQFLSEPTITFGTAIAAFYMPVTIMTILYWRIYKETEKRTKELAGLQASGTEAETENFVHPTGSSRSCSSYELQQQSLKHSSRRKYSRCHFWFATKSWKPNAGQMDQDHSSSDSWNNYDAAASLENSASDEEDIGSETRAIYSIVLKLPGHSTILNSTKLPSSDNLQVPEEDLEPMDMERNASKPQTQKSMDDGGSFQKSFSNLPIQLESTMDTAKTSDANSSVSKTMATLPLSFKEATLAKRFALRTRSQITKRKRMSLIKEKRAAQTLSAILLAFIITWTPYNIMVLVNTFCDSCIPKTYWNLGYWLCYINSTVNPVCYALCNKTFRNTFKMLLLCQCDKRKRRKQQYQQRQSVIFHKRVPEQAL
# Summary of the method: (§3)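 Isolated guinea pig tissue preparations (stimulated left atria, ileum, lung strips), run in vitro by a previously described protocol, with the ileum method slightly modified. Agonist dose–response curves were recorded before and after one or two antagonist concentrations. pKb = log(DR−1) − log[B], where DR is the ratio of agonist ED50 after/before antagonist. Some cases were expressed as pA2 from Schild plots constrained to slope −1.0.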
# [4] = test system: Muscarinic acetylcholine receptor M2 (Cavia porcellus); test: Antagonist activity at muscarinic receptor M2 assessed as contraction of electrically-stimulated guinea pig left atria; conditions: for pKb: filed as antagonist; for Kb: read-out: pA2 (converted)
# [5] = test system: Muscarinic acetylcholine receptor M4, putative (Cavia porcellus); test: Antagonist activity at putative muscarinic receptor M4 assessed as contraction of electrically-stimulated guinea pig lung strips; conditions: filed as antagonist
# [6] = test system: Muscarinic acetylcholine receptor M1, putative (Oryctolagus cuniculus); conditions: Vas deferens, filed as antagonist
# [7] = target: T3, Muscarinic acetylcholine receptor M5 (Homo sapiens, UniProt P08912); test: Binding affinity to human cloned muscarinic receptor M5 expressed in CHO cells; type: cell-based; summary of the method: as §1
# T3 sequence (P08912 whole entry): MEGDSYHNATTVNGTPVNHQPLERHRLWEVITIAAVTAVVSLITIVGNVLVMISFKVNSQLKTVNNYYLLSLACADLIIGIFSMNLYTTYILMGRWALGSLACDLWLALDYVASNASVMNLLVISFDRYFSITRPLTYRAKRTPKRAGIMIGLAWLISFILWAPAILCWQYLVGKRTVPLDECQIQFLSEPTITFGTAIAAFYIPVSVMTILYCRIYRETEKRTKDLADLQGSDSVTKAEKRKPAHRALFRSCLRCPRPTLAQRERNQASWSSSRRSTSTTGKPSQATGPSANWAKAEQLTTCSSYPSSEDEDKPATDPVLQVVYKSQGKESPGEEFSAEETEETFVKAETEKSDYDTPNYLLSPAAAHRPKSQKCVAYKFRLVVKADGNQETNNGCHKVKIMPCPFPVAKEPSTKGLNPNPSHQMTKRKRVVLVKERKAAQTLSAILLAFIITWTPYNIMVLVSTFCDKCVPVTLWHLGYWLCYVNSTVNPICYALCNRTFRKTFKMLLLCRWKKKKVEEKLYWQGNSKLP
# [8] = target: Muscarinic acetylcholine receptor M3 (Homo sapiens, UniProt P20309); test: Binding affinity to human cloned muscarinic receptor M3 expressed in CHO cells; type: cell-based
# Muscarinic acetylcholine receptor M3 (Homo sapiens, UniProt P20309), sequence (P20309 whole entry): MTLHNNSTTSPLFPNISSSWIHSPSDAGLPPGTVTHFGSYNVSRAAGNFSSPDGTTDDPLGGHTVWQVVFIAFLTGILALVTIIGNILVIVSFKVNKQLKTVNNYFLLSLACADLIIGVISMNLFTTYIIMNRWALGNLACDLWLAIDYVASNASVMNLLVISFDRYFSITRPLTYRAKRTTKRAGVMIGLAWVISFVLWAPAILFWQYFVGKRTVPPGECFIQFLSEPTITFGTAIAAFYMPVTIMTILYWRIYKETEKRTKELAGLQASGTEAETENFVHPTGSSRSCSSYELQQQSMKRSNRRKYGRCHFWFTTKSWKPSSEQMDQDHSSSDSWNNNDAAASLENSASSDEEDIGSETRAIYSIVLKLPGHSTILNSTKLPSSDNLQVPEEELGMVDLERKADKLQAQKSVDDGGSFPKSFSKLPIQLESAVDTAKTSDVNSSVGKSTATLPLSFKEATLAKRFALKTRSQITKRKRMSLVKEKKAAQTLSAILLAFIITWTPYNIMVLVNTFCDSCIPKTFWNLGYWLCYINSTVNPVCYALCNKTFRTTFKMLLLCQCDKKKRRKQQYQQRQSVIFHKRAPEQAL
# [9] = target: T4, Muscarinic acetylcholine receptor M1 (Homo sapiens, UniProt P11229); test: Binding affinity to human cloned muscarinic receptor M1 expressed in CHO cells; type: cell-based
# T4 sequence (P11229 whole entry): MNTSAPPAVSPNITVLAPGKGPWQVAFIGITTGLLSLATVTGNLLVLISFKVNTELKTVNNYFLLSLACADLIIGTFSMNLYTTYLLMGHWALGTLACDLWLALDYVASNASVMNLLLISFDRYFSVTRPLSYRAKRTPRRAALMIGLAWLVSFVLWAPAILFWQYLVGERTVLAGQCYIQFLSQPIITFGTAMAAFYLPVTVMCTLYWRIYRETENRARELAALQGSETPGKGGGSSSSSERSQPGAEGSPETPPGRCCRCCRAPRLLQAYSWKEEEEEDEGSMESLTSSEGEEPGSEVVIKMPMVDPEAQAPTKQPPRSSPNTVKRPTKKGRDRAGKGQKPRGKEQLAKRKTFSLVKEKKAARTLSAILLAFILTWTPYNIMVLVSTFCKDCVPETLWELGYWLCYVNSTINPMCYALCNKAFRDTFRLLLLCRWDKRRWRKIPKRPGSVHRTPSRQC
# [10] = target: Muscarinic acetylcholine receptor M3 (Cavia porcellus, UniProt Q8VH26); test: as §2; type: functional, tissue-based; conditions: read-out: pA2 (converted); summary of the method: as §3
# Muscarinic acetylcholine receptor M3 (Cavia porcellus, UniProt Q8VH26), sequence (Q8VH26 whole entry): as the sequence (Q8VH26 1-587) above
Compound,Ki [1],Ki [2],pKb [3],pKb [4],pKb [5],pKb [6],Ki [7],Ki [8],Ki [9],Kb [4],Kb [10]
C[N+](C)(C)C[C@@H]1CS[C@@](c2ccccc2)(C2CCCCC2)O1,6.17 nM (antagonist),7.59 nM (antagonist),8.79,8.47,6.24,8.81,2.82 nM (antagonist),1.78 nM (antagonist),1.1 nM (antagonist),–,–
C[N+]1(C)CCC[C@H]1[C@H]1CSC(c2ccccc2)(c2ccccc2)O1,0.468 nM (antagonist),0.468 nM (antagonist),9.16,8.78,7.79,9.56,0.407 nM (antagonist),0.741 nM (antagonist),0.295 nM (antagonist),–,–
C[N+]1(C)CCC[C@@H]1[C@@H]1CS[C@@](c2ccccc2)(C2CCCCC2)O1,0.708 nM (antagonist),0.832 nM (antagonist),8.79,8.6,6.47,9.53,0.776 nM (antagonist),0.912 nM (antagonist),0.501 nM (antagonist),–,–
C[N+]1(C)CCC[C@H]1[C@H]1CS[C@](c2ccccc2)(C2CCCCC2)O1,0.871 nM (antagonist),0.776 nM (antagonist),8.5,–,7.47,9.52,0.2 nM (antagonist),0.589 nM (antagonist),0.251 nM (antagonist),4.27 nM (antagonist),–
C[N+]1(C)[C@@H]2C[C@@H](OC(=O)[C@H](CO)c3ccccc3)C[C@H]1[C@@H]1O[C@@H]12 [METHSCOPOLAMINE],–,–,–,–,–,–,–,–,–,–,0.617 nM (antagonist)
CN1CCC[C@@H]1[C@@H]1CSC(c2ccccc2)(c2ccccc2)O1,2 nM (antagonist),2.75 nM (antagonist),8.44,7.97,6.06,8.66,3.24 nM (antagonist),2.45 nM (antagonist),0.759 nM (antagonist),–,–
CN1CCC[C@@H]1[C@@H]1CS[C@](c2ccccc2)(C2CCCCC2)O1,1 nM (antagonist),1.07 nM (antagonist),8.55,8.07,6.03,9.16,2 nM (antagonist),2.19 nM (antagonist),0.347 nM (antagonist),–,–
C[N+]1(C)CCC[C@@H]1[C@@H]1CS[C@](c2ccccc2)(C2CCCCC2)O1,1.82 nM (antagonist),1.48 nM (antagonist),8.84,8.54,6.55,8.49,3.24 nM (antagonist),4.9 nM (antagonist),0.955 nM (antagonist),–,–
CN1CCC[C@H]1[C@H]1CSC(c2ccccc2)(c2ccccc2)O1,3.31 nM (antagonist),4.9 nM (antagonist),8.05,7.58,6.41,7.93,5.62 nM (antagonist),5.25 nM (antagonist),3.47 nM (antagonist),–,–
CN1CCC[C@@H]1[C@@H]1CS[C@@](c2ccccc2)(C2CCCCC2)O1,1.26 nM (antagonist),4.47 nM (antagonist),7.65,7.13,5.98,7.95,1.2 nM (antagonist),1.45 nM (antagonist),0.912 nM (antagonist),–,–
CN1CCC[C@H]1[C@H]1CS[C@](c2ccccc2)(C2CCCCC2)O1,1.2 nM (antagonist),4.27 nM (antagonist),7.7,6.91,5.92,8.32,2 nM (antagonist),1.7 nM (antagonist),1.48 nM (antagonist),–,–
C[N+]1(C)CCC[C@@H]1[C@@H]1CSC(c2ccccc2)(c2ccccc2)O1,3.47 nM (antagonist),3.39 nM (antagonist),8.26,7.76,6.52,8.49,3.47 nM (antagonist),5.01 nM (antagonist),2.34 nM (antagonist),–,–
CN1CCC[C@H]1[C@H]1CS[C@@](c2ccccc2)(C2CCCCC2)O1,2.34 nM (antagonist),2.75 nM (antagonist),8.92,8.82,6.22,7.41,1.35 nM (antagonist),0.891 nM (antagonist),1.38 nM (antagonist),–,–
C[N+]1(C)CCC[C@H]1[C@H]1CS[C@@](c2ccccc2)(C2CCCCC2)O1,0.871 nM (antagonist),0.955 nM (antagonist),9.66,–,7.99,9.97,0.107 nM (antagonist),0.339 nM (antagonist),0.117 nM (antagonist),1 nM (antagonist),–
